Assay [1] has as its system Mycobacterium tuberculosis variant bovis BCG. Briefly: Antimicrobial activity against Mycobacterium bovis BCG KOP55 harboring pPAZ23 carrying p27-p55 operon by resazurine microtiter assay in presence of 1 mg/liter CCCP. It counts as functional. Particulars: KOP55, Urine. Summed up: (§1)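 Resazurin microdilution MIC (serial twofold dilutions, 8 days at 37°C plus 2 days after resazurin) run with a fixed subinhibitory level of efflux pump inhibitor (valinomycin, reserpine or CCCP) present throughout. Triplicate, repeated at least three times.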
A general note: The colour change of resazurin is a common sign of viable cells or microbes.

For assay [2] the test system is unchanged. Briefly: Antimicrobial activity against Mycobacterium bovis BCG KOP55 harboring pPAZ23 carrying p27-p55 operon by resazurine microtiter assay. It counts as functional. The note with it: KOP55, Urine. Summed up: (§2)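 Resazurin microdilution in liquid medium: serial twofold compound dilutions, plates incubated 8 days at 37°C, then 2 more days after adding resazurin. MIC read from the indicator. Run in triplicate and repeated at least three times.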

The test system is the same in assay [3]. As to the kind of experiment: Antimicrobial activity against Mycobacterium bovis BCG KOP55 harboring inactivated p55 gene by resazurine microtiter assay in presence of 1 mg/liter CCCP. The assay is classed as functional. Particulars: KOP55, Urine. In a few lines:
as §1

Assay [4] shares this test system. As to the kind of experiment: Antimicrobial activity against Mycobacterium bovis BCG KOP55 harboring inactivated p55 gene by resazurine microtiter assay. The assay is classed as functional. The note with it: KOP55, Urine. In a few lines: as §2
For assay [5] the test system is unchanged. Briefly: Antimicrobial activity against Mycobacterium bovis BCG KOP55 harboring inactivated p55 gene by resazurine microtiter assay in presence of 0.1 mg/liter valinomycin. The assay is classed as functional. Particulars: KOP55, Urine. In a few lines: as §1
Assay [6] has the same test system. Briefly: Antimicrobial activity against Mycobacterium bovis BCG KOP55 harboring pPAZ23 carrying p27-p55 operon by resazurine microtiter assay in presence of 0.5 mg/liter reserpine. It counts as functional. The note with it: KOP55, Urine. In a few lines:
as §1

Assay [7] shares this test system. As to the kind of experiment: Antimicrobial activity against Mycobacterium bovis BCG KOP55 harboring pPAZ23 carrying p27-p55 operon by resazurine microtiter assay in presence of 0.1 mg/liter valinomycin. It counts as functional. Particulars: KOP55, Urine. Summed up: as §1
The test system is the same in assay [8]. Briefly: Antimicrobial activity against Mycobacterium bovis BCG KOP55 harboring inactivated p55 gene by resazurine microtiter assay in presence of 0.5 mg/liter reserpine. The assay is classed as functional. The note with it: KOP55, Urine. In a few lines: as §1
Assay [9] shares this test system. Briefly: Antimicrobial activity against Mycobacterium bovis BCG P55 at 5 umol after 14 days by disk diffusion method. It counts as functional. Summed up: (§3)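 Disc assay on Middlebrook 7H10 agar: lawn spread from a suspension of 10^6 cells/ml, discs carrying the redox compound placed on the lawn, halos recorded after 14 days at 37°C.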
(In general: In agar diffusion tests the substance spreads into inoculated agar from a disc or well.)

Assay [10] shares this test system. Briefly: Antimicrobial activity against Mycobacterium bovis BCG KOP55 harboring inactivated p55 gene at 5 umol after 14 days by disk diffusion method. It counts as functional. In a few lines: as §3
For assay [11] the test system is unchanged. Briefly: Antimicrobial activity against Mycobacterium bovis BCG KOP55 harboring pPAZ23 carrying p27-p55 operon by twofold dilution method. It counts as functional. Summed up: (§4)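 Agar MIC: log-phase cultures diluted to 10^5 cells/ml, 10 µl spotted onto Middlebrook 7H10 plates with serial twofold antibiotic dilutions. Visible growth scored after 21 days at 37°C. Triplicate, repeated at least three times.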

For assay [12] the test system is unchanged. As to the kind of experiment: Antimicrobial activity against Mycobacterium bovis BCG KOP55 harboring inactivated p55 gene by twofold dilution method. It counts as functional. In a few lines: as §4
The test system is the same in assay [13]. Briefly: Decrease in intracellular redox potential in Mycobacterium bovis BCG KOP55 harboring inactivated p55 gene assessed as decreased accumulation of formazan at 5 mg/liter after 1 hr by MTT assay. It counts as functional. The arrangement: scale not given: the % may be the effect or the level left. Summed up:
(§5)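 MTT reduction as an index of intracellular redox potential: cultures at OD600 0.2 treated with drug or solvent for 1 h at 37°C in quadruplicate wells, MTT (2 mg/ml stock) added, 3 h further incubation. Formazan solubilised with 10% SDS, 30 min shaking, absorbance at 600 nm. Repeated at least three independent times.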

Assay [14] shares this test system. As to the kind of experiment: Effect on intracellular redox potential in Mycobacterium bovis BCG KOP55 harboring pPAZ23 carrying p27-p55 operon assessed as accumulation of formazan at 5 mg/liter after 1 hr by MTT assay. It counts as functional, organism-based. Summed up:
as §5

Assay [15] has the same test system. Briefly: Increase in intracellular redox potential in Mycobacterium bovis BCG KOP55 harboring inactivated p55 gene assessed as increased accumulation of formazan at 64 mg/liter after 1 hr by MTT assay. It counts as functional. Summed up: as §5
The test system is the same in assay [16]. Briefly: Antimicrobial activity against Mycobacterium bovis BCG P55 at 0.125 umol after 14 days by disk diffusion method. The assay is classed as functional. Summed up:
as §3

For assay [17] the test system is unchanged. Briefly: Antimicrobial activity against Mycobacterium bovis BCG KOP55 harboring inactivated p55 gene at 0.125 umol after 14 days by disk diffusion method. The assay is classed as functional. In a few lines: as §3
Assay [18] has the same test system. Briefly: Increase in intracellular redox potential in Mycobacterium bovis BCG KOP55 harboring pPAZ23 carrying p27-p55 operon assessed as increased accumulation of formazan at 64 mg/liter after 1 hr by MTT assay. The assay is classed as functional. In a few lines: as §5
(In general: Formazan colour is commonly taken as a measure of viable cells.)

The test system is the same in assay [19]. As to the kind of experiment: Antimicrobial activity against Mycobacterium bovis BCG P55 by resazurine microtiter assay. The note with it: P55, Urine. It counts as functional. In a few lines:
as §2

Assay [20] shares this test system. Briefly: Decrease in intracellular redox potential in Mycobacterium bovis BCG KOP55 harboring inactivated p55 gene assessed as decreased accumulation of formazan at 256 mg/liter after 1 hr by MTT assay. The assay is classed as functional. Also on record: scale not given: the % may be the effect or the level left. In a few lines: as §5
Assay [21] has the same test system. Briefly: Effect on intracellular redox potential in Mycobacterium bovis BCG KOP55 harboring pPAZ23 carrying p27-p55 operon assessed as accumulation of formazan at 256 mg/liter after 1 hr by MTT assay. The assay is classed as functional, organism-based. In a few lines: as §5

Structures are written as SMILES. ≈ marks a conversion by molar mass, not a printed value. Calls of active or inactive are those of the source. The rule behind the calls is not given here. Where a SMILES comes first, the peptide text is derived from it. Bridges are numbered along the chain shown (N, C = ends). [ ]: non-standard residue; d: D form. The star is where a group is joined. Ileψ(thiazoline)Cys = CC[C@H](C)[C@H](N)C1=N[C@H](C(=O)*)CS1; dOrn = NCCC[C@@H](N)C(=O)O A value given as a limit tells only on which side of the number the result lay.

The values that follow come from ChEMBL document CHEMBL1649585, “Role of the Mycobacterium tuberculosis P55 efflux pump in intrinsic drug resistance, oxidative stress responses, and growth” (2009).

By MIC is commonly meant the least concentration at which growth counts as inhibited. In the case of `CC[C@H](C)[C@H](N)C1=N[C@H](C(=O)N[C@@H](CC(C)C)C(=O)N[C@H](CCC(=O)O)C(=O)N[C@H](C(=O)N[C@H]2CCCCNC(=O)[C@H](CC(N)=O)NC(=O)[C@@H](CC(=O)O)NC(=O)[C@H](Cc3cnc[nH]3)NC(=O)[C@@H](Cc3ccccc3)NC(=O)[C@H]([C@@H](C)CC)NC(=O)[C@@H](CCCN)NC2=O)[C@@H](C)CC)CS1` [BACITRACIN] ({Ileψ(thiazoline)Cys}-L[dE]IK[dOrn]I[dF]H[dD]N; lactam 4-C), the MIC in assay [1] was above 256 µg/mL; in assay [2], above 256 µg/mL; in assay [3], 16 µg/mL; in [4], 16 µg/mL.
As to `CC[C@@H](CO)NCCN[C@@H](CC)CO` [ETHAMBUTOL], the MIC in assay [4] was determined as 2 µg/mL.
`CO[C@@H]1[C@@H](OC(N)=O)[C@@H](O)[C@H](Oc2ccc3c(O)c(NC(=O)c4ccc(O)c(CC=C(C)C)c4)c(=O)oc3c2C)OC1(C)C` [NOVOBIOCIN]: the MIC was 0.5 µg/mL in assay [5]; 8 µg/mL in assay [6]; 4 µg/mL in [1]; 8 µg/mL in [7]; 16 µg/mL (≈ 26.1 µM) in assay [2]; 1 µg/mL in assay [3]. Moreover, the MIC in assay [8] was found to be 1 µg/mL; in assay [4] it was 2 µg/mL.
As for `COC(=O)[C@H]1[C@H]2C[C@@H]3c4[nH]c5cc(OC)ccc5c4CCN3C[C@H]2C[C@@H](OC(=O)c2cc(OC)c(OC)c(OC)c2)[C@@H]1OC` [RESERPINE], the MIC in [2] was 2 µg/mL (≈ 3.29 µM); in assay [4], 2 µg/mL.
For `OC(CS)C(O)CS` (racemic) [DL-DITHIOTHREITOL], the “inhibition zone (IZ)” value in assay [9] amounted to 0 mm; in assay [10], 30 mm.
Turning to `CN[C@H](CC(C)C)C(=O)N[C@H]1C(=O)N[C@@H](CC(N)=O)C(=O)N[C@H]2C(=O)N[C@H]3C(=O)N[C@H](C(=O)N[C@H](C(=O)O)c4cc(O)cc(O)c4-c4cc3ccc4O)[C@H](O)c3ccc(c(Cl)c3)Oc3cc2cc(c3O[C@@H]2O[C@H](CO)[C@@H](O)[C@H](O)[C@H]2O[C@H]2C[C@](C)(N)[C@H](O)[C@H](C)O2)Oc2ccc(cc2Cl)[C@H]1O` [VANCOMYCIN], the minimal inhibitory concentration (MIC) in [7] came to 4 µg/mL; in assay [2], 4 µg/mL (≈ 2.76 µM); in assay [3] it was 0.25 µg/mL; in assay [4], 0.25 µg/mL.
`CC(C)/N=c1\cc2n(-c3ccc(Cl)cc3)c3ccccc3nc-2cc1Nc1ccc(Cl)cc1` [CLOFAZIMINE]: the minimum inhibitory concentration (MIC) in [11] was 0.1 µg/mL (≈ 0.211 µM); in [12], 0.025 µg/mL (≈ 0.0528 µM). Further, the Activity in assay [13] was 15%. Besides, the result in [14] was inactive.
In the case of `Clc1ccc(COC(Cn2ccnc2)c2ccc(Cl)cc2Cl)cc1` (configuration not stated) [ECONAZOLE], the values for the MIC in assay [11] and in [12] were 6.4 µg/mL (≈ 16.8 µM) and 1.6 µg/mL (≈ 4.19 µM), respectively.
Consider `CN(C)CCCN1c2ccccc2Sc2ccc(Cl)cc21` [CHLORPROMAZINE], for which the MIC in assay [12] was found to be 4 µg/mL (≈ 12.5 µM).
On to `CC(C)[C@@H]1NC(=O)[C@H](C)OC(=O)[C@@H](C(C)C)NC(=O)[C@@H](C(C)C)OC(=O)[C@H](C(C)C)NC(=O)[C@H](C)OC(=O)[C@@H](C(C)C)NC(=O)[C@@H](C(C)C)OC(=O)[C@H](C(C)C)NC(=O)[C@H](C)OC(=O)[C@@H](C(C)C)NC(=O)[C@@H](C(C)C)OC1=O` [VALINOMYCIN], for which the figures for the MIC in [2] and in assay [4] were 0.4 µg/mL (≈ 0.36 µM) and 0.2 µg/mL, respectively.
Regarding `CC1=CC(=O)c2ccccc2C1=O` [MENADIONE], the “fold change (FC)” value in assay [15] is recorded as 1.3; in assay [18], 3.5. Also, the “inhibition zone (IZ)” value is given as 20 mm in assay [16] and 16 mm in [17].
In [4], `N#CC(C#N)=NNc1cccc(Cl)c1` [CARBONYL CYANIDE M-CHLOROPHENYLHYDRAZONE] had an MIC of 2 µg/mL.
In the case of `CO[C@H]1/C=C/O[C@@]2(C)Oc3c(C)c(O)c4c(O)c(c(/C=N/N5CCN(C)CC5)c(O)c4c3C2=O)NC(=O)/C(C)=C\C=C\[C@H](C)[C@H](O)[C@@H](C)[C@@H](O)[C@@H](C)[C@H](OC(C)=O)[C@@H]1C` [RIFAMPIN], the MIC in assay [5] stood at 0.0002 µg/mL; in assay [6], 0.0016 µg/mL; in [1] it was 0.0008 µg/mL; in [7] it was 0.0016 µg/mL; in [2], 0.0032 µg/mL (≈ 0.00389 µM); in [3] it was 0.0002 µg/mL. In addition, the MIC in assay [8] and in assay [4] was 0.0004 µg/mL in each case.
For the molecule `Oc1cc(Cl)ccc1Oc1ccc(Cl)cc1Cl` [TRICLOSAN], the MIC in assay [12] was 8 µg/mL (≈ 27.6 µM).
As to `O=[N+]([O-])c1cn2c(n1)OC[C@@H](OCc1ccc(OC(F)(F)F)cc1)C2` [PRETOMANID], the MIC in [2] stood at 0.25 µg/mL (≈ 0.696 µM); in assay [4] it was 0.125 µg/mL.
On to `Cc1c(C)n2c(CBr)c(C)c(=O)n2c1=O` [MONOBROMOBIMANE], for which the MIC in assay [19] is 500 µM (≈ 136 µg/mL); in assay [4], 125 µM.
In the case of `CN(C)C(=O)/N=N/C(=O)N(C)C` [DIAMIDE], the “inhibition zone (IZ)” value in assay [9] is 0 mm; in [10] it was 30 mm. In [20], the Activity was 35%. For the same molecule, in assay [21], the outcome was inactive.
